Test results reported in paper PMC5496795 (Clinical cancer research : an official journal of the …, 2017).

Legend:
[1] = tested on: localized prostate cancer; settings: published trial data in localized prostate cancer; ref not given; cited from earlier work
PC-3 xenografts = assay: Combination therapy, tumor growth of PC-3 xenografts; type: in vivo, athymic nude male mice; settings: PC-3 tumor bearing animals
Outline: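 PC-3 cells (5 ×10⁶ in 1:1 media/Matrigel) were implanted in the shoulder of 6–8-week-old males. At about 100 mm³ the mice were randomised to four arms: sham (i.v. saline plus illumination), VTP, radiolabelled peptide (14.8 MBq retro-orbital i.v.), or both. For VTP, 4 h after the peptide, the photosensitizer (9 mg/kg, i.v. bolus, in 5% dextran) was followed immediately by 10 min of 755 nm laser to the tumour plus a 1 mm rim. Tumours were measured by caliper twice weekly to 34 days.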

PC-3 tumors = assay: Histology/IHC of PC-3 tumors; type: in vivo, athymic nude male mice
Outline: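 PC-3 xenograft tumours were taken after treatment, fixed in 10% buffered formalin, paraffin-embedded and cut at 5 micron. Sections were stained with anti-mouse CD31 antibody for vessel density and by TUNEL for cell death. VTP was an i.v. photosensitizer (9 mg/kg) followed immediately by 10 min of 755 nm laser illumination of the tumour area.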

[2] = tested on: GRPr-expressing prostate cancer xenografts; settings: in vivo; cited from earlier work

Row | Compound | Cases with absent evidence of cancer (local tumor ablation) [1] [%] | Animals remaining tumor free at 34 days post treatment (PC-3 xenografts) | Vessel density in PC-3 tumors (IHC anti-CD31) (PC-3 tumors; 24 hours post VTP treatment, compared to control tumors) | TUNEL staining of tumors (cell death) (PC-3 tumors; PC-3 tumors, post VTP treatment) | Fraction of delivered radioactivity washed out at 24 hours p.i. [2] | Time of optimal tumor uptake post injection [2] [h]
1 | CC[C@H]1c2cc3[n-]c(c(CC(=O)OC)c4nc(cc5[n-]c(cc(n2)[C@@H]1C)c(C(C)=O)c5C)[C@@H](C)[C@@H]4CCC(=O)[O-])c(C(=O)NCCS(=O)(=O)[O-])c3C.[H+].[H+].[Pd+2] [VTP] | 80 | 2/12 | markedly reduced vessel density | stained positive |  | 
2 | ^111In-DOTA-PEG4-D-Phe-Gln-Trp-Ala-Val-Gly-His-Sta-Leu-NH2 [^111In-DOTA-AR] |  |  |  |  | about 2/3 | 1 to 4
